Source: PubChem BioAssay
Active and inactive are the calls of the source.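 Rule for the calls, unless noted: active = compounds giving at least 50% inhibition in the cell-based MKP-3 phosphatase rescue imaging test; inactive = the rest.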

Key:
[1] = inhibitors of TNFa-induced NFkB p65 translocation, primary screen, imaging, HUVEC, MLSMR starter and 10KST1 sets (AID 438;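 active = inhibition above 20% together with a positive visual image hit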;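 note: compound added about 3h40 before a 20 min TNFalpha stimulation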;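 for inhibition: signal is the nuclear over cytoplasmic p65 intensity ratio per well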); conditions: HUVEC TNFa-induced p65 nuclear translocation; cell count: measured here: nuclei count (cytotoxicity indicator), at 2.08 µM; inhibition: at 2 µM, stronger effect = higher value, 0% TNFa-plus-vehicle, 100% no-TNFa wells
[2] = inhibitors of E-selectin induction by TNFa, primary screen, imaging, HUVEC, immunofluorescence, MLSMR starter and 10KST1 sets (AID 487;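 active = visually confirmed hit in the image check and inhibition above 20%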;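 for inhibition: signal is fraction of cell area covered by stained E-selectin grains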;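 for nuclei count: 100% = median nuclei count of all wells on the same plate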); conditions: HUVEC TNFalpha-induced E-selectin immunofluorescence imaging, at 2 µM; inhibition: stronger effect = higher value; nuclei count: measured here: cell number, toxicity
[3] = DUSP6 inhibitors restoring Erk phosphorylation by chemical complementation, primary imaging in DUSP6-transfected HeLa (AID 609); conditions: HeLa MKP-3 transfected, phospho-Erk imaging KS statistic, at 10 µM, cells stimulated with TPA for 15 min;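 for inhibition: phospho-Erk level distribution per well compared with pooled transfected vehicle control wells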
[4] = molecular target: Dual specificity protein phosphatase 6 (Homo sapiens) (UniProt Q16828); test: as above; conditions: HeLa MKP-3 transfected, phospho-Erk imaging KS statistic; at 10 µM; stronger effect = higher value; cells stimulated with TPA for 15 min
[5] = molecular target: Voltage-gated potassium channel subunit beta-2 (Rattus norvegicus) (UniProt P62483); test: KvBeta enzyme negative modulators, primary screen, biochemical, NADPH fluorescence (AID 622;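 active = fluorescence slope higher than the sample average by over 3 SD, cut at about -0.22 in these data, passing the limit was not always enough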;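 note: slope of raw intensity against log time taken from 70 to 1610 s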); conditions: recombinant KvBeta, 4-cyanobenzaldehyde reduction, at 10 µM, stronger effect = higher value
[6] = molecular target: Voltage-gated potassium channel subunit beta-2 (Rattus norvegicus) (UniProt P62483); test: KvBeta positive modulators, primary screen, biochemical, NADPH fluorescence (AID 623;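 active = NADPH fluorescence slope more negative than the mean of all samples by about 3 SD, 99.7% confidence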;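 note: fluorescence intensity change per second fitted from 20 to 320 s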); conditions: Recombinant KvBeta, NADPH fluorescence decrease slope, 10 min; at 10 µM; stronger effect = lower value
[7] = molecular target: Alpha-2C adrenergic receptor (Homo sapiens) (UniProt P18825); test: modulators of alpha2C/GIRK thallium flux, primary screen, cell-based, HEK293 alpha2C/GIRK1/2 (AID 624;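 active = fluorescence slope after compound addition differing from the mean of all screened samples at 99.7% confidence, in either direction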;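 note: slope of fluorescence ratio to pre-addition baseline per second over 15 to 24 s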); conditions: thallium flux BTC fluorescence, at 10 µM, actives lie on both sides
[8] = inhibitors of larval lipid processing in zebrafish, primary screen, whole organism, PED6 fluorescence, gall bladder and intestine (AID 686;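 active = a full or partial loss of lipid-probe fluorescence in the fish gall bladder, intestine or both, judged by eye; inactive = no fluorescence loss, or compound toxic to the fish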;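 note: larvae 5 to 7 days old with five fish per well; signal comes from phospholipase A2 cleavage of quenched PED6 carried via bile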); conditions: Zebrafish larvae PED6 lipid processing, fluorescence scoring; screened at 20 µM (by protocol)
Summary of the method: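 Incubation: overnight exposure of larvae to compound plus PED6 / Test system: live zebrafish larvae aged 5-7 days, whole organism / Amount: 5 larvae per well / Read-out basis: visual per-well fluorescence inhibition score / Signal: visual fluorescence microscopy scoring of gall bladder, gut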

[9] = inhibitors of Chlamydomonas gravitaxis, primary screen, whole organism, Chlamydomonas reinhardtii, WT vs cilia-less mutant, absorbance, 96-well (AID 463189;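 active = inhibition at or above 50% relative to wild type and mutant plate controls; inactive = inhibition below 50%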;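 note: 0% = wild type cc124 cells in DMSO and 100% = ciliumless bld1 mutant cells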); conditions: OD600 absorbance, 2 days, at 10 µM, stronger effect = higher value
[10] = measured here: cell density z-score
[11] = measured here: nuclear c-Myc green intensity z-score
[12] = measured here: nuclear pErk red intensity z-score, stronger effect = higher value

Sequence of Alpha-2C adrenergic receptor (Homo sapiens) (P18825 whole entry, looked up): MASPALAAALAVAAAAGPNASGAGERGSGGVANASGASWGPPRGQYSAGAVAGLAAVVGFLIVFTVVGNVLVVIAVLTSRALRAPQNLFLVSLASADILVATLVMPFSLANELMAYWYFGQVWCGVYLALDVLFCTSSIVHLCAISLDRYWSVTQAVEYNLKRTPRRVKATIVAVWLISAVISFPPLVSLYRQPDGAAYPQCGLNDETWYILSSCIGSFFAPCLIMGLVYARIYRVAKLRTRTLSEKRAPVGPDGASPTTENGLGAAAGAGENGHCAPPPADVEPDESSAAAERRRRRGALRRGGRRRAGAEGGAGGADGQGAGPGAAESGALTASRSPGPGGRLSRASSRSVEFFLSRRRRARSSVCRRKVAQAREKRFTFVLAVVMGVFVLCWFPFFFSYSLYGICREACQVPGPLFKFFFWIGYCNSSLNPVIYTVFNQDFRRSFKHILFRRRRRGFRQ
Sequence of Voltage-gated potassium channel subunit beta-2 (Rattus norvegicus) (P62483 whole entry, looked up): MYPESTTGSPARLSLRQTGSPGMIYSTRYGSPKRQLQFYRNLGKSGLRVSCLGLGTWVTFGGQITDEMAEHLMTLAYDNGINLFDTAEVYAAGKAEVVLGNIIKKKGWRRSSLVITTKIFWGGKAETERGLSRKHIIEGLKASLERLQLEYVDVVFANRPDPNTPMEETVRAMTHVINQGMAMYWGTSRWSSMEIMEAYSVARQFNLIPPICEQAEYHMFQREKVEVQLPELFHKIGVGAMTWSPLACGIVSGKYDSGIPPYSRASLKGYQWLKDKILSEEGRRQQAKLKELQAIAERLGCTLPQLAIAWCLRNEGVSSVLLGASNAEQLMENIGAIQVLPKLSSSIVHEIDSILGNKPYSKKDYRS
Sequence of Dual specificity protein phosphatase 6 (Homo sapiens) (Q16828 whole entry, looked up): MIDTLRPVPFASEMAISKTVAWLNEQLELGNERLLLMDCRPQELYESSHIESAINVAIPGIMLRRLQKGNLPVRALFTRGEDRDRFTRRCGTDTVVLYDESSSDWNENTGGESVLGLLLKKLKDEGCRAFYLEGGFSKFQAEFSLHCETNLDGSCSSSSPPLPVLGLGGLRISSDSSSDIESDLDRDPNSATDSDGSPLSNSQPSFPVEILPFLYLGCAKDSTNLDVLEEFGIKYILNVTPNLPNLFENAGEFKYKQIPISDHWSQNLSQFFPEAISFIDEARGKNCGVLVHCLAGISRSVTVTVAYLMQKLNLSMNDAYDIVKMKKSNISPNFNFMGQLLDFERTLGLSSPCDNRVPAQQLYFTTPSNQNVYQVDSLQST

Row | SMILES | cell count [1] | inhibition [1] | inhibition [2] | nuclei count [2] [%] | z-score [3, 10] | z-score [3, 11] | z-score [3, 12] | inhibition [4] | fluorescence slope [5] | NADPH fluorescence slope [6] | slope [7] | outcome [8] | inhibition [9]
1 | CN(C)CC(O)COc1cccc(OCC(O)CN(C)C)c1 (configuration not stated) | 433 | -6.5% (inactive) | -137% (inactive) | 155 | -1.38 | -0.215 | 0.992 | -7.28% (inactive) | -0.4 (inactive) | -4.2e-05 (inactive) | 0.00531 (inactive) | inactive | -5.71% (inactive)
2 | CCOC(=O)c1c(CN2CCN(C)CC2)n(C)c2cc(Br)c(OC)cc12 | 320 | -0.7% (inactive) | -50.3% (inactive) | 138 | -0.018 | 0.891 | 1.91 | -12.3% (inactive) | -0.462 (inactive) | -0.000148 (inactive) | 0.00634 (inactive) | inactive | 53.1% (active)
3 | CC(C)C1Cc2c(C#N)c(N)n(C)c(=S)c2CO1 (configuration not stated) | 548 | 1.3% (inactive) | -204% (inactive) | 134 | -0.967 | 0.261 | 0.802 | -8.76% (inactive) | -0.509 (inactive) | -4e-05 (inactive) | 0.00431 (inactive) | inactive | -8.05% (inactive)
4 | COC(=O)c1ccc(Cn2cnc3c(sc4nc(N5CCOCC5)c5c(c43)CCCC5)c2=O)o1 | 505 | 10.2% (inactive) | -144% (inactive) | 132 | -0.452 | 0.953 | 0.541 | -7.01% (inactive) | -0.47 (inactive) | -2.7e-05 (inactive) | 0.00736 (inactive) | inactive; toxic | 6.85% (inactive)
5 | O=C1CCC(=O)N1c1nc2nc(-c3ccccc3)cc(-c3ccccc3)n2n1 | 360 | -6.9% (inactive) | -15.6% (inactive) | 91 | -0.411 | 1.12 | 0.232 | 5.42% (inactive) | -0.467 (inactive) | -3e-05 (inactive) | 0.00473 (inactive) | inactive | 46.1% (inactive)
6 | CC(=O)Nn1cnc2c(c1=O)C1(CCCC1)Cc1ccccc1-2 | 520 | -1.9% (inactive) | 29.6% (inactive) | 113 | -0.985 | 1.83 | 1.16 | -2.69% (inactive) | -0.382 (inactive) | -2e-06 (inactive) | 0.0042 (inactive) | inactive | 43% (inactive)
7 | CCOc1ccc2c(C)nc(NC3=NC(C)(C)C=C(C)N3)nc2c1 | 641 | -3.1% (inactive) | 46.4% (inactive) | 158 | -1.28 | 1.6 | 1.26 | -9.66% (inactive) | -0.373 (inactive) | -4.2e-05 (inactive) | 0.00624 (inactive) | inactive | 19.3% (inactive)
8 | Cn1nnnc1-c1cc(Br)ccc1NC(=O)c1ccccc1 | 397 | -1.8% (inactive) | -2.9% (inactive) | 93.6 | -0.94 | 1.01 | -1.17 | -8.27% (inactive) | -0.39 (inactive) | 7.2e-07 (inactive) | 0.00973 (inactive) | inactive | -4.44% (inactive)
9 | COc1ccc(-c2nn3c(COc4ccccc4)nnc3s2)cc1OC | 597 | -0.7% (inactive) | 33.6% (inactive) | 96.3 | 1.18 | -0.256 | -1 | -0.674% (inactive) | -0.395 (inactive) | -6e-05 (inactive) | 0.00544 (inactive) | inactive | -1.36% (inactive)
10 | O=C(Nc1ccc(Cl)cn1)C1CCCN1S(=O)(=O)c1ccccc1 (configuration not stated) | 365 | 4.7% (inactive) | -101% (inactive) | 154 | 2.19 | 0.087 | -0.0829 | 11.3% (inactive) | -0.415 (inactive) | -4e-05 (inactive) | 0.00596 (inactive) | inactive | -3.35% (inactive)
11 | O=C(Nc1ncn[nH]1)c1c(Cl)ccc(Cl)c1Cl | 597 | -1.6% (inactive) | 20% (inactive) | 162 | -1.37 | 0.992 | 0.69 | -15% (inactive) | -0.362 (inactive) | -8.7e-06 (inactive) | 0.00528 (inactive) | inactive | 0.721% (inactive)
12 | COCCn1c(N)c(C(=O)NCC2CCCO2)c2nc3ccccc3nc21 (configuration not stated) | 564 | -8.3% (inactive) | -74.5% (inactive) | 106 | 0.365 | -2.02 | 0.128 | -11.5% (inactive) | -0.0102 (inactive) | 7e-06 (inactive) | 0.00477 (inactive) | inactive | 26.2% (inactive)
13 | Cc1nc(NS(=O)(=O)c2ccccc2)sc1NC(=O)OCCN(C)C | 362 | -18.9% (inactive) | -107% (inactive) | 130 | 1.66 | -0.339 | -0.337 | 24.3% (inactive) | -0.331 (inactive) | 2.1e-06 (inactive) | 0.00439 (inactive) | inactive | 34.8% (inactive)
14 | CCCSc1nc(C)c(CC(=O)OCC)c(=O)[nH]1 | 573 | -10.2% (inactive) | -162% (inactive) | 138 | -0.128 | -1.19 | 1.09 | 1.98% (inactive) | -0.508 (inactive) | -6e-05 (inactive) | 0.008 (inactive) | inactive | 6.42% (inactive)
